Measured values taken from paper PMC10450354 (Bioactive Materials, 2023).

What was measured:
[1] = tested on: BMDMs; test: Flow cytometry of M2 markers in BMDMs incubated with IL-4 and UPNs; assay type: cell-based, mouse; details: for effect of inhibitor on UPN-induced CD206 expression: flow cytometry, IL-4 and UPN induced macrophages
Outline: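 Bone marrow cells from C57BL/6J mice were red-cell-lysed and grown as BMDMs at 37 °C and 5% CO2 in M-CSF medium (40 ng/ml). Medium was replenished on days 2 and 3 and renewed on day 5. Groups were untreated, IL-4, test nanofibers, and IL-4 plus test nanofibers. STAT6-IN-1 (p-STAT6 inhibitor) was applied with IL-4 plus nanofibers. CD163 and CD206 were quantified by flow cytometry; mean ± SD, n = 3.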

[2] = tested on: BMSCs; test: Transwell migration of BMSCs in coculture; assay type: cell-based, mouse
Outline: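 BMSCs were obtained from 4-week-old SPF C57BL/6J mouse bone marrow, red-cell-lysed at 4 °C for 10 min, and cultured at 37 °C and 5% CO2. They were then cocultured with macrophages given no treatment, IL-4, or IL-4 plus test nanofibers. BMSC migration was assessed at 0, 24 and 48 h and expressed as percentage of migrating cells; mean ± SD, n = 3.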

[3] = tested on: p-STAT6; test: p-STAT6 immunofluorescence in M2-type macrophages; assay type: cell-based, mouse; details: 24 h; semiquantitative; Ctrl group 1.7%; Fig. 4E
[4] = tested on: macrophages; test: Microscopic observation of macrophage state with UP and UPN; assay type: cell-based, mouse; details: 800 μg/ml, 0, 48 and 72 h; Figure S7 A-C
Outline: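 Peptide and nanofiber preparations pre-incubated 6 h. Cells then cultured with them for 0, 48 and 72 h. Cell activity state checked by light microscopy alongside a CCK-8 proliferation read (100 μl per 2 ml medium, 2 h, absorbance 450 nm).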

[5] = tested on: macrophages; test: TEM of macrophage mitochondria; assay type: cell-based, mouse; details: Ctrl group nearly 20%, Fig. 2J
Outline: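 Macrophages derived from mouse bone marrow in M-CSF medium (40 ng/ml), refreshed on days 2, 3 and 5, then induced with peptide or nanofibers. Imaged by transmission electron microscopy. Expanded mitochondria scored as a fraction of total mitochondria. Mean ± SD, n = 3.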

[6] = tested on: bone defects in mice; test: Gene transcript sequencing of bone defects in mice treated with UPs; assay type: in vivo, mouse; details: mice treated with UPs for 14 days (tail vein injection); Fig. 3A

Compound: O=C(Nc1ccccc1)c1cc([N+](=O)[O-])ccc1Cl [GW9662]
- effect of inhibitor on UPN-induced CD206 expression [1]: inhibited UPN-induced expression of the M2 type macrophage marker CD206

Compound: IL-4: interleukin-4, used to induce M2-type macrophages
- percentage of migrating cells at 24 h ([2]; 24 h, control group nearly 2%, Fig. 5I): 7.2%
- number of migrating cells at 48 h ([2]; 48 h, control group 4.8%, Fig. 5J): 13.7%
- expression of CD163 ([1]; BMDMs, flow cytometry quantification, n = 3, Ctrl nearly 17.2%, Fig. 3L): 50.3%
- expression of CD206 ([1]; BMDMs, flow cytometry quantification, n = 3, Ctrl nearly 18.1%, Fig. 3M): 40.9%
- p-STAT6 fluorescence intensity [3]: 7.8%

Compound: Ser-Glu-Ser-Ser-Glu [UP]
- active status of macrophages under the microscope [4]: not significantly toxic
- percentage of swollen mitochondria [5]: 38%
- expression of Arg1 and CD163 in bone defects [6]: marked increase in the expression of Arg1 and CD163

Compound: C/C(=C\C(=O)N[C@H](C(=O)N1CCC[C@H]1C(=O)N(c1ccccc1)c1ccc(I)cc1)C(C)(C)C)c1ccc(OP(=O)(O)O)cc1 [STAT6-IN-1]
- effect of inhibitor on UPN-induced CD206 expression [1]: inhibited UPN-induced expression of the M2-type macrophage marker CD206
